Tests used:
Format in all cases: nucleic-acid assay
Nucleic Acid [1] = assay: Inhibitory concentration required to displace DNA-bound ethidium bromide molecules bound to CA12 (5''-CGCGAATTCGCG)2; NI denotes no inhibition
How it was run: (§1)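 Ethidium bromide displacement at 25 °C: duplex DNA (1 μM) and ethidium bromide (1 μM) in 20 mM Tris–HCl, pH 8.0, containing 1 mM MgCl2. Ligand titrated from 0 to 10 μM. Fluorescence read at λex 546 nm, λem 590 nm. IC50 is the concentration displacing 50% of DNA-bound ethidium, expressed as the dimer complex except for Hoechst 33258.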

Nucleic Acid [2] = assay: Inhibitory concentration required to displace DNA-bound ethidium bromide molecules bound to CT12 (5''-CGTAGCGCTACG)2; NI denotes no inhibition; how it was run: as §1
Nucleic Acid [3] = assay: Inhibitory concentration required to displace DNA-bound ethidium bromide molecules bound to CT12 (5''-CGTAGCGCTACG)2; how it was run: as §1
Nucleic Acid [4] = assay: Inhibitory concentration required to displace DNA-bound ethidium bromide molecules bound to CA12 (5''-CGCGAATTCGCG)2; how it was run: as §1
Nucleic Acid [5] = assay: Inhibitory concentration required to displace one of two DNA-bound ethidium bromide molecules bound to CT12 (5''-CGTAGCGCTACG)2
How it was run: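 Ethidium bromide displacement at 25 °C. CT12 duplex (1 μM) and ethidium bromide (1 μM) in 20 mM Tris–HCl, pH 8.0, with 1 mM MgCl2. Ligand titrated from 0 to 10 μM. Fluorescence read at λex 546 nm, λem 590 nm. IC50 is the concentration that displaces 50% of DNA-bound ethidium, expressed as dimer complex.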

Row | SMILES | IC50 (Nucleic Acid [1]) | IC50 (Nucleic Acid [2]) | IC50 (Nucleic Acid [3]) [µM] | IC50 (Nucleic Acid [4]) [µM] | IC50 (Nucleic Acid [5]) [µM]
1 | C[C@H]1CC(=O)c2c(cc3cc(O)cc(O)c3c2O)C1 | Not Active | Not Active | – | – | –
2 | CCCCCC[C@@H]1C(=O)c2c(cc3cc(O)cc(O)c3c2O)C[C@H]1C | – | – | 3 | 3 | –
3 | CCCCC/C=C1/C(=O)c2c(cc3cc(O)cc(O)c3c2O)C[C@H]1C | – | – | 2.5 | 2.5 | –
4 | CCCCCC[C@H]1C(=O)c2c(cc3cc(O)cc(O)c3c2O)C[C@H]1C | – | – | 3 | 2.5 | –
5 | CCCCCC(O)C1C(=O)c2c(cc3cc(O)cc(O)c3c2O)C[C@H]1C (stereo partly specified) | – | – | 6.5 | 4.5 | –
6 | CCCCCCC1C(=O)c2c(cc3cc(O)cc(O)c3c2O)C[C@H]1C (stereo partly specified) | – | – | 3.5 | 3 | –
7 | CO[C@@H]1[C@H](O)C[C@@H](O[C@@H]2C[C@H](Oc3cc4cc5c(c(O)c4c(O)c3C)C(=O)[C@@H](O[C@H]3C[C@@H](O[C@H]4C[C@@H](O[C@H]6C[C@](C)(O)[C@@H](OC(C)=O)[C@H](C)O6)[C@H](O)[C@@H](C)O4)[C@H](O)[C@@H](C)O3)[C@H]([C@H](OC)C(=O)[C@@H](O)[C@@H](C)O)C5)O[C@H](C)[C@@H]2OC(C)=O)O[C@@H]1C [CHROMOMYCIN A3] | – | – | – | 9 | 3
8 | CN1CCN(c2ccc3[nH]c(-c4ccc5[nH]c(-c6ccc(O)cc6)nc5c4)nc3c2)CC1 [HOECHST 33258] | – | – | > 20 | 1 | –

Source: ChEMBL document CHEMBL1137035, “New DNA binding ligands as a model of chromomycin A3” (Bioorg Med Chem Lett, 2004)
